Article PMC7050655 (ChemistryOpen, 2020)

Assays:
[1] = target: human membrane bound IRAP overexpressed in HEK293 cells (Homo sapiens, UniProt Q9UIQ6); format: biochemical
Method in brief: (§1)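 HEK293T suspension cells were grown in Freestyle medium (37 °C, 8 % CO2, shaken) and transfected with PEI (2 μg/10^6 cells). Plasmid per 10^6 cells was 1.1 μg for human IRAP and 0.7 μg for human APN. Cells were harvested at 48 h. Membranes were prepared as for CHO cells, stored at −80 °C, Dounce-homogenised and diluted in assay buffer. The set-up matched the CHO assay: 1 mM L-Leu-pNA, pH 7.4 Tris/NaCl/PMSF buffer, 405 nm absorbance.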

[2] = target: human aminopeptidase N overexpressed in HEK293 cells (Homo sapiens, UniProt P15144); format: biochemical; conditions: for specificity for IRAP over human APN: IRAP versus human APN; for pIC50: human aminopeptidase N overexpressed in HEK293 cells
Sequence of human aminopeptidase N overexpressed in HEK293 cells (P15144 whole entry): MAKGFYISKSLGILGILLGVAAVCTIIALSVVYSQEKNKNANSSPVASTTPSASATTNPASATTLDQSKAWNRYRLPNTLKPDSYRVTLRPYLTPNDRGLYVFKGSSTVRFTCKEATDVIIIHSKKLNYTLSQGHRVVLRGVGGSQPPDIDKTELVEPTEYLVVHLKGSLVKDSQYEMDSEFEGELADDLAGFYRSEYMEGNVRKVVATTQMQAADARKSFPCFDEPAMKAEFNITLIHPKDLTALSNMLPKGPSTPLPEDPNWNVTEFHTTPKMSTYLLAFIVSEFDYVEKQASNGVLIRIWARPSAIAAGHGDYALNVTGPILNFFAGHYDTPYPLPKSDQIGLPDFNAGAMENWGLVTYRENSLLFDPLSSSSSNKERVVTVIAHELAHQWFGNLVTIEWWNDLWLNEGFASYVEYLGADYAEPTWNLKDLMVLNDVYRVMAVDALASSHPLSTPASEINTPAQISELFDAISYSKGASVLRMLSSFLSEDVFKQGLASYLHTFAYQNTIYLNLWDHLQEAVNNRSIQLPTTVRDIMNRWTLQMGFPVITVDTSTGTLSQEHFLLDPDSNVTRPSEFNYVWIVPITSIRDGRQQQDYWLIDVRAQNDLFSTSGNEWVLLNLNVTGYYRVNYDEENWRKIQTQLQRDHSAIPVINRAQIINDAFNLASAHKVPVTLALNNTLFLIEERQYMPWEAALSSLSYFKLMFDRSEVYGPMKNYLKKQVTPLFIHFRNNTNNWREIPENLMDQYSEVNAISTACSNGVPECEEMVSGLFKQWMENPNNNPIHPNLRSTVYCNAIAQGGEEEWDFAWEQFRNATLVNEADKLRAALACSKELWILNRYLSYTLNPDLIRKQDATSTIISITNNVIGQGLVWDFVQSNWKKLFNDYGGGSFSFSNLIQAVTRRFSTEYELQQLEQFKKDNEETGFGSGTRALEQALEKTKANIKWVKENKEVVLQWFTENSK
Method in brief: as §1

IRAP = target: T1, IRAP (Cricetulus griseus, UniProt A0A8C2M8D5); assay: Enzyme kinetics / competition studies with varied L-Leu-pNA substrate; format: biochemical; conditions: enzyme kinetics experiments
T1 sequence (A0A8C2M8D5 1-1025): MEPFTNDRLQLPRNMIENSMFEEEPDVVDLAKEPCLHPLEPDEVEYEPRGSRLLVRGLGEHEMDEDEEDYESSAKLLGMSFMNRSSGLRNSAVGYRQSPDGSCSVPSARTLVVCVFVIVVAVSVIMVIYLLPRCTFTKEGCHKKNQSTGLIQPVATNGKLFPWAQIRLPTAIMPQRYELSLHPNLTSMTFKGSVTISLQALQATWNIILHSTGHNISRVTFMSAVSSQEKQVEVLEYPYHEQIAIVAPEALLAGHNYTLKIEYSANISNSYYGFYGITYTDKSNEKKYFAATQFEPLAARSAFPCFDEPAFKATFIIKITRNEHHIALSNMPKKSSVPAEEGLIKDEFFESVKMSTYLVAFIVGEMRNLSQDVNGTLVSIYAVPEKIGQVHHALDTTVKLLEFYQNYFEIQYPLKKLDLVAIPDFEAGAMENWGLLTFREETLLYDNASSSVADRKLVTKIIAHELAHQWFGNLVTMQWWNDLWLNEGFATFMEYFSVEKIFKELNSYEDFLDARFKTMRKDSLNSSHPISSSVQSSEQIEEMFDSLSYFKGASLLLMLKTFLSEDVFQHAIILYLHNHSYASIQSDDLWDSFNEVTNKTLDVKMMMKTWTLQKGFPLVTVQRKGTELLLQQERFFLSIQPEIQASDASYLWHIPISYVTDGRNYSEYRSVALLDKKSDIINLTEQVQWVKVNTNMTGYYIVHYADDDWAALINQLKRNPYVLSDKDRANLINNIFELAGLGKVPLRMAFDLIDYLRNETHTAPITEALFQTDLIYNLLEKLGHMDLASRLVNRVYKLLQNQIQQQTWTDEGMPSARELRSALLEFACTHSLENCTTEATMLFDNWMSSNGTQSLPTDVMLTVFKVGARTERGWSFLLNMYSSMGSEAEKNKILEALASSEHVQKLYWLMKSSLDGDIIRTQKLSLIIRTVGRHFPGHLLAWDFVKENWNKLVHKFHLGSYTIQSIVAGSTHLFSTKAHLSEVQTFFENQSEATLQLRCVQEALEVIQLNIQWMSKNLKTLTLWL
Method in brief: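 Inhibitor was serially diluted (39 nM–150 μM), with four technical replicates per substrate level. Absorbance at 405 nm was read every ten minutes. The 150 μM slope defined maximal inhibition and was subtracted. Rates were fitted to uncompetitive, competitive and non-competitive models and compared; per-concentration Michaelis-Menten fits were also made.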

[3] = Metabolic stability in human liver microsomes; format: in vitro ADME
Method in brief: (§2)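 Part of an automated 96-well preclinical profiling panel with UPLC-MS/MS read-out. Values are mean and SD from three independent test occasions.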

[4] = Metabolic stability in rat hepatocytes; format: in vitro ADME; conditions: for hepatocyte CLint: Rat hep. Clint (rat hepatocytes intrinsic clearance), rat hepatocytes; for half-life: Rat hep. t 1/2, rat hepatocytes
Method in brief: as §2

[5] = Human plasma protein binding; format: in vitro ADME; conditions: PPB (human protein plasma binding)
Method in brief: (§3)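 Part of an automated 96-well profiling panel run in […], reporting fraction unbound and compound stability (% remaining after 18 h). Read-out by UPLC-MS/MS. Values are mean and SD from three independent test occasions.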

Human plasma stability = format: in vitro ADME; conditions: after 18 h incubation
Method in brief: as §3

IRAP from CHO cells = target: T2, IRAP from CHO cells (Cricetulus griseus, UniProt A0A8C2M8D5); assay: IRAP inhibition, membrane preparations from CHO cells, L-Leu-pNA cleavage; format: biochemical, Chinese hamster
T2 sequence (A0A8C2M8D5 1-1025): T1 sequence (A0A8C2M8D5 1-1025)

Sequence of human membrane bound IRAP overexpressed in HEK293 cells (Q9UIQ6 whole entry): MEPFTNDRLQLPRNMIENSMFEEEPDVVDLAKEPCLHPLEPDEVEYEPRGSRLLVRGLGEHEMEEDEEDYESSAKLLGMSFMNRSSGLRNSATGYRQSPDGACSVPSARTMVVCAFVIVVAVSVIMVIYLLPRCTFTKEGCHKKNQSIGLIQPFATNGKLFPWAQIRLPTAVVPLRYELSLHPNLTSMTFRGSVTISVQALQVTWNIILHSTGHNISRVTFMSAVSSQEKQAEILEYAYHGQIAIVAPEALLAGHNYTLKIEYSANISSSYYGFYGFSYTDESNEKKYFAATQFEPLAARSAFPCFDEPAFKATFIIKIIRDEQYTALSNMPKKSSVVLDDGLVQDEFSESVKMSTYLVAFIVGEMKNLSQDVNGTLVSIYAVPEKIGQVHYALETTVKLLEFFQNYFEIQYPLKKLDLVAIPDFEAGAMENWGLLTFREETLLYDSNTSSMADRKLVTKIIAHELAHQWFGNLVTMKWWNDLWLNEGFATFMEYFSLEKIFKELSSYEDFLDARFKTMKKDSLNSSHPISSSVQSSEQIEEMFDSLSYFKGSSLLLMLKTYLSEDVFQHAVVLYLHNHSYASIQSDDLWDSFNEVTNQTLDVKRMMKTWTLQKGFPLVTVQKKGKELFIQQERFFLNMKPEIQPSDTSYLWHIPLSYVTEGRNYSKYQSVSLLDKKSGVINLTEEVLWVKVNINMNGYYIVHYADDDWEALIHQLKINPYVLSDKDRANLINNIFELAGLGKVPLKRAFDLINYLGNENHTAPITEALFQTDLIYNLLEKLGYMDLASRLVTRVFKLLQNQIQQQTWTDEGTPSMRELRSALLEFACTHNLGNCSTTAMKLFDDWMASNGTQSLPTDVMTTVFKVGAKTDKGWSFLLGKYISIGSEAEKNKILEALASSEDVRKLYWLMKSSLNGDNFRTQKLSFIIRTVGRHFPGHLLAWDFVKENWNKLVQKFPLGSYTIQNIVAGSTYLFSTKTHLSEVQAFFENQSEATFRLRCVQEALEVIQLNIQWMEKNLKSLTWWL

Structure (SMILES) | IC50 [1] | specificity for IRAP over human APN [2] | pIC50 [2] | mode of inhibition versus L-Leu-pNA (IRAP) | half-life [3] | microsomal CLint [3] | hepatocyte CLint [4] | half-life [4] | fraction unbound [5] | Plasma stab (human plasma stability) (Human plasma stability) | decrease of activity compared to compound 1 (IRAP from CHO cells) | loss of activity on hIRAP compared to IRAP from CHO-cells ([1]; hIRAP versus CHO IRAP)
CN1C(=O)C2(Nc3ccccc3C(=O)N2Cc2ccccc2)c2cc(Br)ccc21 (racemic) [Compound 32, 3′‐Benzyl‐5‐bromo‐1‐methyl‐1′H‐spiro[indoline‐3,2′‐quinazoline]‐2,4′(3′H)‐dione] | 5.01 µM | specificity for IRAP over human APN | Inactive | uncompetitive inhibitor | – | – | – | – | – | – | – | –
CN(C)CCN1C(=O)c2ccccc2NC12C(=O)N(C)c1ccc(Br)cc12 (stereo not shown) [Compound 40, 5‐Bromo‐3′‐(2‐(dimethylamino)ethyl)‐1‐methyl‐1′H‐spiro[indoline‐3,2′‐quinazoline]‐2,4′(3′H)‐dione] | 39.8 µM | specificity for IRAP over human APN | Inactive | – | 8.6 ± 1 min | 81 ± 10 µL/min/mg | 136 ± 22 µL/min/1e6 cells | 5.2 ± 0.9 min | 0.4 ± 0.04 | 95±2 % compound remaining | – | –
COCCN1C(=O)c2ccccc2NC12C(=O)N(C)c1ccc(Br)cc12 (stereo not shown) [Compound 39, 5‐Bromo‐3′‐(2‐methoxyethyl)‐1‐methyl‐1′H‐spiro[indoline‐3,2′‐quinazoline]‐2,4′(3′H)‐dione] | 50.1 µM | specificity for IRAP over human APN | Inactive | – | < 2.3 min | > 300 µL/min/mg | 91 ± 8 µL/min/1e6 cells | 7.6 ± 0.6 min | 0.14 ± 0.006 | 99±1 % compound remaining | – | –
CCc1ccccc1-c1ccc2c(c1)C1(Nc3ccccc3C(=O)N1c1ccc(C)cc1)C(=O)N2C (stereo not shown) [Compound 15, 5‐(2‐Ethylphenyl)‐1‐methyl‐3′‐(p‐tolyl)‐1′H‐spiro[indoline‐3,2′‐quinazoline]‐2,4′(3′H)‐dione] | – | – | – | – | < 2.3 min | > 300 µL/min/mg | > 300 µL/min/1e6 cells | < 2.3 min | 0.0025 to 0.032 | 102±25 % compound remaining | – | –
CCCCN1C(=O)c2ccccc2NC12C(=O)N(C)c1ccc(Br)cc12 (stereo not shown) [Compound 38, 5‐Bromo‐3′‐butyl‐1‐methyl‐1′H‐spiro[indoline‐3,2′‐quinazoline]‐2,4′(3′H)‐dione] | – | – | – | – | < 2.3 min | > 300 µL/min/mg | 248 ± 5 µL/min/1e6 cells | 2.8 ± 0.06 min | 0.019 ± 0.004 | 105±7 % compound remaining | – | –
CN1C(=O)C2(Nc3ccccc3C(=O)N2Cc2cccnc2)c2cc(Br)ccc21 (stereo not shown) [Compound 36, 5‐Bromo‐1‐methyl‐3′‐(pyridin‐3‐ylmethyl)‐1′H‐spiro[indoline‐3,2′‐quinazoline]‐2,4′(3′H)‐dione] | 31.6 µM | specificity for IRAP over human APN | Inactive | – | < 2.3 min | > 300 µL/min/mg | 84 ± 14 µL/min/1e6 cells | 8.5 ± 1.6 min | 0.055 ± 0.004 | 97±15 % compound remaining | – | –
Cc1ccc(N2C(=O)c3ccccc3NC23C(=O)N(C)c2ccc(C)cc23)cc1 (stereo not shown) [Compound 10, 1,5‐Dimethyl‐3′‐(p‐tolyl)‐1′H‐spiro[indoline‐3,2′‐quinazoline]‐2,4′(3′H)‐dione] | – | – | – | – | – | – | – | – | – | – | tenfold | –
COc1ccc2c(c1)C1(Nc3ccccc3C(=O)N1c1ccc(C)cc1)C(=O)N2C (stereo not shown) [Compound 9, 5‐Methoxy‐1‐methyl‐3′‐(p‐tolyl)‐1′H‐spiro[indoline‐3,2′‐quinazoline]‐2,4′(3′H)‐dione] | – | – | – | – | – | – | – | – | – | – | tenfold | –
Cc1ccc(N2C(=O)c3ccccc3NC23C(=O)N(C)c2ccc([N+](=O)[O-])cc23)cc1 (stereo not shown) [Compound 7, 1‐Methyl‐5‐nitro‐3′‐(p‐tolyl)‐1′H‐spiro[indoline‐3,2′‐quinazoline]‐2,4′(3′H)‐dione] | 31.6 µM | specificity for IRAP over human APN | completely inactive | – | < 2.3 min | > 300 µL/min/mg | 114 ± 4 µL/min/1e6 cells | 6.1 ± 0.2 min | 0.098 ± 0.02 | 100±5 % compound remaining | – | 10 to 15 fold
CN1C(=O)C2(Nc3ccccc3C(=O)N2Cc2ccco2)c2cc(Br)ccc21 (stereo not shown) [Compound 37, 5‐Bromo‐3′‐(furan‐2‐ylmethyl)‐1‐methyl‐1′H‐spiro[indoline‐3,2′‐quinazoline]‐2,4′(3′H)‐dione] | 12.6 µM | specificity for IRAP over human APN | Inactive | – | < 2.3 min | > 300 µL/min/mg | 132 ± 39 µL/min/1e6 cells | 5.5 ± 1.4 min | 0.041 ± 0.008 | 98±3 % compound remaining | – | –
